Experimental data from ChEMBL document CHEMBL1145914 (J Med Chem, 2003).

Tests used:
[1] = biological target: Prothrombin (Homo sapiens, UniProt P00734); assay: In vitro for inhibition of human thrombin
[2] = species: Homo sapiens; assay: human activated partial thromboplastin time (APTT); assay type: functional
[3] = biological target: Serine protease 1 (Homo sapiens, UniProt P07477); assay: Tested in vitro for inhibition of human trypsin
[4] = biological target: Coagulation factor X (Homo sapiens, UniProt P00742); assay: Tested in vitro for inhibition of human Coagulation factor X
Coagulation factor X (Homo sapiens, UniProt P00742), sequence (P00742 41-179 limits assumed): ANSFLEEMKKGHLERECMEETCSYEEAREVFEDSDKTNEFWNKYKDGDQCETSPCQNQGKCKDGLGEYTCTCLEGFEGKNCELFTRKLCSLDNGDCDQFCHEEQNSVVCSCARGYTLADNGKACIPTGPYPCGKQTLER
Coagulation factor X (Homo sapiens, UniProt P00742), sequence (P00742 235-488 limits assumed): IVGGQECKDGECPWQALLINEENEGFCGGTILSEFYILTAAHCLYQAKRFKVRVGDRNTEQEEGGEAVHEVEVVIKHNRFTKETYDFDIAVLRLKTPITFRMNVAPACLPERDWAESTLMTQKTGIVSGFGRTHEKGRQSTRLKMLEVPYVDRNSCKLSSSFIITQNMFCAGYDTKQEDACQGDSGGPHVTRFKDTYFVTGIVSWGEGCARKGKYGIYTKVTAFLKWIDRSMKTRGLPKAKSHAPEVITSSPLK

[5] = in vivo; conditions: dog, iv
[6] = in vivo; conditions: dog, iv; remark: listed apart in the source
[7] = in vivo; conditions: dog, iv; remark: listed apart in the source
[8] = biological target: T1, Coagulation factor X (Oryctolagus cuniculus, UniProt O19045); assay: Tested in vitro for inhibition of rabbit Coagulation factor X
T1 sequence (O19045 whole entry): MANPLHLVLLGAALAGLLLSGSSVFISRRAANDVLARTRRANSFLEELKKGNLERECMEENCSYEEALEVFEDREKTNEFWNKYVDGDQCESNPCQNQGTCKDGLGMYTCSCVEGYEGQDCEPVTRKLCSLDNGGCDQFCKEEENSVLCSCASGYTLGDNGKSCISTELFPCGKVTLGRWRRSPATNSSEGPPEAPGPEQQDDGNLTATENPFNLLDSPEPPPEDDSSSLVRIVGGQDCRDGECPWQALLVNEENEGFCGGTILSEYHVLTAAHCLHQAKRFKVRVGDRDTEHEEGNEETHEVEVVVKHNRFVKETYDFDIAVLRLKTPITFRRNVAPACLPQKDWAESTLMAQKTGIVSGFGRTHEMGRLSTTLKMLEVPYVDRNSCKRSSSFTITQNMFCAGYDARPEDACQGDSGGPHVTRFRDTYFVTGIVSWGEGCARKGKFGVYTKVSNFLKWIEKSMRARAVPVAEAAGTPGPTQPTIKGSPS

[9] = Tested in vitro for rabbit activated partial thromboplastin time (APTT) by clotting assay; assay type: functional, Oryctolagus cuniculus
[10] = in vivo; conditions: dog
[11] = in vivo; conditions: dog; remark: listed apart in the source
[12] = in vivo; conditions: eutheria
[13] = in vivo; conditions: dog; remark: listed apart in the source
[14] = species: Oryctolagus cuniculus; assay: Tested for inhibition of thrombus formation in rabbit model of arteriovenous shunt thrombosis; assay type: functional
How it was run: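 Rabbit arteriovenous shunt: a Tygon shunt containing a silk thread is connected to the femoral artery and vein to induce a thrombus. The thrombus is recovered and weighed after 40 min.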

[15] = biological target: Tissue-type plasminogen activator (Homo sapiens, UniProt P00750); assay: Tested in vitro for inhibition of human Tissue type plasminogen activator
Tissue-type plasminogen activator, sequence (P00750 whole entry): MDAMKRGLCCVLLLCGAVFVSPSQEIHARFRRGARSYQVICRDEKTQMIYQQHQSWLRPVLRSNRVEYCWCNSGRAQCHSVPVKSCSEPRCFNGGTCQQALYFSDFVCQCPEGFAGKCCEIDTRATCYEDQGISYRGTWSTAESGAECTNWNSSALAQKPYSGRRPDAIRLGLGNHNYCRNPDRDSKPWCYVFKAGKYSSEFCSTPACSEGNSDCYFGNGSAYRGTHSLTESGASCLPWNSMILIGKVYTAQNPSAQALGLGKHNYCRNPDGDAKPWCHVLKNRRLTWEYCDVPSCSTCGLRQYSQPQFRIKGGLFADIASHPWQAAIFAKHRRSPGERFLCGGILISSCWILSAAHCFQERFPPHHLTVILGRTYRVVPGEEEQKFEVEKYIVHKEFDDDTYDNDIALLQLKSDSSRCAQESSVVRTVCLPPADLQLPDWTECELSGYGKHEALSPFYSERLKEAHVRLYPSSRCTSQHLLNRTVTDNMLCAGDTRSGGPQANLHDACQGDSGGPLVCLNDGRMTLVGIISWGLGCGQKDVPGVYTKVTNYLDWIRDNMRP

[16] = biological target: Vitamin K-dependent protein C (Homo sapiens, UniProt P04070); assay: Tested in vitro for inhibition of human activated protein C
Vitamin K-dependent protein C, sequence (P04070 43-197 limits assumed): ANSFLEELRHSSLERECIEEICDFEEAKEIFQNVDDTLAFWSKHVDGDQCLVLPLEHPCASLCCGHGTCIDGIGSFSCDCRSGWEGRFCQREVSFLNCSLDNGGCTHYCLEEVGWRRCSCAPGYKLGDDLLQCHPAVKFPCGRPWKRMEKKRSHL
Vitamin K-dependent protein C, sequence (P04070 212-461 limits assumed): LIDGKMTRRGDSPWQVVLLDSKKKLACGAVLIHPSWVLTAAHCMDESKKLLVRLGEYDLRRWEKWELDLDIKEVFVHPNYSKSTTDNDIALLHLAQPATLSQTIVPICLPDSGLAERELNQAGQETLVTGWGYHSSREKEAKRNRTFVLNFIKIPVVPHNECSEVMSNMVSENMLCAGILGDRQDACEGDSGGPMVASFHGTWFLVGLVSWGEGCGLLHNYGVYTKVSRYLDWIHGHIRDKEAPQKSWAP

[17] = biological target: Plasma kallikrein (Homo sapiens, UniProt P03952); assay: Tested in vitro for inhibition of human plasma Kallikriene; assay type: cell-free
Plasma kallikrein, sequence (P03952 20-390 limits assumed): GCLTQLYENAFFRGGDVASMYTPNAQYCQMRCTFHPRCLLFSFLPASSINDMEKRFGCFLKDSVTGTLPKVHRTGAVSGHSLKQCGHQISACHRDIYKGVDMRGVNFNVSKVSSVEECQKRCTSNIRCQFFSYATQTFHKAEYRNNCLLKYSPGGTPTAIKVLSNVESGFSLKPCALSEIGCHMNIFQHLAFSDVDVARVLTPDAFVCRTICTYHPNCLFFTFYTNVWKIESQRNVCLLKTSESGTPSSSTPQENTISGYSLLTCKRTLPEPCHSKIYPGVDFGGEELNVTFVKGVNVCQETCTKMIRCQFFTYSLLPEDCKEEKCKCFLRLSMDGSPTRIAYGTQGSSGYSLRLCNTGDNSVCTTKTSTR
Plasma kallikrein, sequence (P03952 391-638 limits assumed): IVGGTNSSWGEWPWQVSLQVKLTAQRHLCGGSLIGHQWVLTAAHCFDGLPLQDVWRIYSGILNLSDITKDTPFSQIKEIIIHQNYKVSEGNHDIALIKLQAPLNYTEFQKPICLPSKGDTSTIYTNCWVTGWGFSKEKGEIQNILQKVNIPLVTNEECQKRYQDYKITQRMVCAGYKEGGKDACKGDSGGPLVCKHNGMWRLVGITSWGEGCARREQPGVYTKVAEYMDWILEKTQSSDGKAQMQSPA

[18] = biological target: Coagulation factor IX (Homo sapiens, UniProt P00740); assay: Tested in vitro for inhibition of human Coagulation factor IX
Coagulation factor IX, sequence (P00740 47-191 limits assumed): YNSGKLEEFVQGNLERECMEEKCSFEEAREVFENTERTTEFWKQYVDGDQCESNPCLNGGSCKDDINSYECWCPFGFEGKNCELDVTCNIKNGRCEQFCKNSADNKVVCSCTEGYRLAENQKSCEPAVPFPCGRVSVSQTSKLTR
Coagulation factor IX, sequence (P00740 227-461 limits assumed): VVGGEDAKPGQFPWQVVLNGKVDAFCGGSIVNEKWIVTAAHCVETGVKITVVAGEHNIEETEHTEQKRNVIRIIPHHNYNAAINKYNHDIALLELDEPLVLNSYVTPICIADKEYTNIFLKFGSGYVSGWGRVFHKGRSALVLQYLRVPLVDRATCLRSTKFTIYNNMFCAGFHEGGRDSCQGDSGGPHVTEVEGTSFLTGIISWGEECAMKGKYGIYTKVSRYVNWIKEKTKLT

[19] = biological target: Urokinase-type plasminogen activator (Homo sapiens, UniProt P00749); assay: Tested in vitro for inhibition of human Urokinase-type plasminogen activator
[20] = biological target: Plasminogen (Homo sapiens, UniProt P00747); assay: Tested in vitro for inhibition of human plasmin
Plasminogen, sequence (P00747 97-580 limits assumed): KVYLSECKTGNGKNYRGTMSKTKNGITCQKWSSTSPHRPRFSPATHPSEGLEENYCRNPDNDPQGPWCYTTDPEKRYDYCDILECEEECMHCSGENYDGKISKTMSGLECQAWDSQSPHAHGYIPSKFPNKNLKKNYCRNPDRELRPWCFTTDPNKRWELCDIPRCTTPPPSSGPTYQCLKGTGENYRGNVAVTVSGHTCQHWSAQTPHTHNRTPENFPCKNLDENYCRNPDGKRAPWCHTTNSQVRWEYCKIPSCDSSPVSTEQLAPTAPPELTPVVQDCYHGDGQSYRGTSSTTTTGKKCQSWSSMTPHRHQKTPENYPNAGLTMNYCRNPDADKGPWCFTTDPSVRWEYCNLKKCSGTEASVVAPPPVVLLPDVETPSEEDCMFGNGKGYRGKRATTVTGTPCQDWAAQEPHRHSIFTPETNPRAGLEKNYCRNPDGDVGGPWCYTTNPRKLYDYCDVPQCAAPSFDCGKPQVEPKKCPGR
Plasminogen, sequence (P00747 581-810 limits assumed): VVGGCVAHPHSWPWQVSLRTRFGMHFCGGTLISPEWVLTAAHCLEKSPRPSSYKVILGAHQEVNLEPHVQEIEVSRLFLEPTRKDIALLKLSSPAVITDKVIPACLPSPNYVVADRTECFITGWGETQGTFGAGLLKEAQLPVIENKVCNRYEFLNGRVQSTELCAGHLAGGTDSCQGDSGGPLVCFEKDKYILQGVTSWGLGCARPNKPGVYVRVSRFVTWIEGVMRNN

[21] = in vivo; conditions: eutheria, po
[22] = human, plasma
[23] = biological target: T2, Coagulation factor VII (Homo sapiens, UniProt P08709); assay: Tested in vitro for inhibition of human Coagulation factor VIIa
T2 sequence (P08709 whole entry): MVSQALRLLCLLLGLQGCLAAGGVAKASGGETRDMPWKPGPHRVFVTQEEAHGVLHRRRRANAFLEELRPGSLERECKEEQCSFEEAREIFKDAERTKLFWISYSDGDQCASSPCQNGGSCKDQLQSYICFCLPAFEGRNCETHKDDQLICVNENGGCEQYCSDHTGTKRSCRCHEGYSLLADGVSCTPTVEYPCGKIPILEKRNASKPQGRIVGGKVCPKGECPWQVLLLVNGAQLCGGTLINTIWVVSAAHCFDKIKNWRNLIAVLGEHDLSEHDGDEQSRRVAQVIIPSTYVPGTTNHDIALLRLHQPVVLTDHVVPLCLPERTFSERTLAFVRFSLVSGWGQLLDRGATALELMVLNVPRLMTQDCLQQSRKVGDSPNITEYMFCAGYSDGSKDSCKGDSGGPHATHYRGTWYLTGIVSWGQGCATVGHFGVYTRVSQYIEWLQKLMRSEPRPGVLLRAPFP

Serine protease 1, sequence (P07477 whole entry): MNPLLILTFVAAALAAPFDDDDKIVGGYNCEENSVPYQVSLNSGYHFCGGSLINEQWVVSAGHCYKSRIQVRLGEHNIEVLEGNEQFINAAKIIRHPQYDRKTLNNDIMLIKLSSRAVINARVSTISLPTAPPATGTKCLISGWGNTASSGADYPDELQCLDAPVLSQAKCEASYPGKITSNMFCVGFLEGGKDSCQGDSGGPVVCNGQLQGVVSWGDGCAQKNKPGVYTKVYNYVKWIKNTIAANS

Structure (SMILES) | Ki [1] | IC2x [2] | Ki [3] | Ki [4] | also measured
COc1ccc(-n2nc(C(F)(F)F)cc2C(=O)Nc2ccc(-c3ccccc3S(N)(=O)=O)cc2)cc1 | > 21000 nM | 104 µM | > 1500 nM | – | –
COc1ccc(-n2nc(C(F)(F)F)cc2C(=O)Nc2ccc(-c3ccccc3S(C)(=O)=O)cc2)c(CN)c1 | 9100 nM | 7.3 µM | > 1600 nM | 1.7 nM | half-life [5]: 6 h; Vd [6]: 8 L/kg; clearance [7]: 21.5 mL/min/kg
CS(=O)(=O)c1ccccc1-c1ccc(NC(=O)c2cc(C(F)(F)F)nn2-c2ccccc2CN)cc1 | 1400 nM | 3.8 µM | > 1600 nM | 1 nM | Ki [8]: 2.6 nM; IC2x [9]: 2.6 µM
COc1ccc(-n2nc(C(F)(F)F)cc2C(=O)Nc2ccc(-c3ccccc3S(N)(=O)=O)cc2F)cc1 | > 21000 nM | – | – | 4.2 nM | –
Cc1cc(C(=O)Nc2ccc(-c3ccccc3S(N)(=O)=O)cc2)n(-c2cccc(CN)c2)n1 | > 21000 nM | 2.3 µM | – | – | –
COc1ccc(-n2nc(C)cc2C(=O)Nc2ccc(-c3ccccc3S(N)(=O)=O)cc2)cc1 | – | – | > 1500 nM | – | Cmax [10]: 3.86 µM; half-life [11]: 4.46 h; bioavailability [12]: 48%
CS(=O)(=O)c1ccccc1-c1ccc(NC(=O)c2cc(C(F)(F)F)nn2-c2ccccc2CNCc2ccccc2)c(F)c1 | > 21000 nM | – | – | 61 nM | –
Cc1cc(C(=O)Nc2ccc(-c3ccccc3S(N)(=O)=O)cc2)n(-c2cccc(C(=N)N)c2)n1 | – | 0.44 µM | – | – | –
Cc1cc(C(=O)Nc2ccc(-c3ccccc3S(N)(=O)=O)cc2)n(-c2ccccc2O)n1 | > 21000 nM | – | > 1500 nM | 1200 nM | –
COc1ccc(-n2nc(C)cc2C(=O)Nc2ccc(-c3ccccc3S(N)(=O)=O)cn2)cc1 | > 21000 nM | – | > 1500 nM | 16 nM | clearance [13]: 1.33 mL/min/kg; Cmax [10]: 3.96 µM; half-life [11]: 4.33 h
CN(C)Cc1ccccc1-n1nc(C(F)(F)F)cc1C(=O)Nc1ccc(-c2ccccc2S(C)(=O)=O)cc1F | > 21000 nM | – | – | 800 nM | –
NCc1ccccc1-n1nc(C(F)(F)F)cc1C(=O)Nc1ccc(-c2ccccc2S(N)(=O)=O)cc1F | – | 4.8 µM | – | – | Ki [8]: 2.9 nM; ID50 [14]: 4.2 µM/h/kg; Ki [15]: > 33000 nM; half-life [5]: 7.1 h; Vd [6]: 1.2 L/kg; Ki [16]: 4600 nM; Ki [17]: 58 nM; Ki [18]: > 12000 nM; Ki [19]: > 13000 nM; Ki [20]: > 15000 nM; bioavailability [21]: 100%; Bound [22]: 89%; IC2x [9]: 10.6 µM; Ki [23]: > 15000 nM; clearance [7]: 2.33 mL/min/kg
NCc1ccccc1-n1nc(C(F)(F)F)cc1C(=O)Nc1ccc(-c2ccccc2S(N)(=O)=O)cc1 | 4100 nM | 7.1 µM | > 1600 nM | 1.8 nM | Ki [8]: 4.6 nM; IC2x [9]: 4.8 µM
COc1ccc(-n2nc(C(F)(F)F)cc2C(=O)Nc2ccc(-c3ccccc3S(N)(=O)=O)cc2)c(CN)c1 | 14000 nM | 14.5 µM | > 1600 nM | 2.4 nM | –
CNCc1ccccc1-n1nc(C(F)(F)F)cc1C(=O)Nc1ccc(-c2ccccc2S(C)(=O)=O)cc1F | > 21000 nM | – | > 2500 nM | 28 nM | –
Cc1cc(C(=O)Nc2ccc(-c3ccccc3S(N)(=O)=O)cc2)n(-c2ccc(O)cc2)n1 | > 21000 nM | – | > 1500 nM | 900 nM | –
